Source: ChEMBL document CHEMBL1777667, “Synthesis and antibacterial activity of some binaphthyl-supported macrocycles containing a cationic amino acid” (2011)
Values after ≈ are worked out from the molar mass of the structure shown.

Tested on: Staphylococcus aureus
Experiment: Antibacterial activity against Staphylococcus aureus ATCC 6538P by two fold dilution method
Format: functional
Outline: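 Compounds dissolved in 10% methanol/water as stock, diluted in water, then serially twofold-diluted in LB across eight wells in triplicate. Overnight (14 h) LB culture grown at 37 °C, diluted 1 in 1,000 and added to wells. Media-only, no-compound and vancomycin controls were run. Operator was blinded. MIC read by eye as the concentration next to the first well of obvious growth.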

[1] = Staphylococcus aureus, ATCC 6538P, read-out: MIC

`COC(=O)[C@@H]1C/C=C/Cc2cc3ccccc3c(c2OC)-c2c(OC)c(cc3ccccc23)CC(NC(C)=O)C(=O)N[C@@H](C)C(=O)N[C@@H](CCCCN)C(=O)N1.Cl` (mixture of isomers) was tested, and the MIC [1] was greater than 250 µg/mL.

With `COC(=O)[C@@H]1CC=CCc2cc3ccccc3c(c2OC)-c2c(OC)c(cc3ccccc23)CC(NC(C)=O)C(=O)N[C@H](CCCCN)C(=O)N1.Cl` (mixture of isomers; 25) the MIC was 31 µg/mL.

In the case of `COC(=O)[C@@H]1CC=CCc2cc3ccccc3c(c2OC)-c2c(OC)c(cc3ccccc23)CC(NC(C)=O)C(=O)N[C@H](CCCCN)C(=O)N1.Cl` (mixture of isomers; 1), the MIC is reported as 16 µg/mL.

`COC(=O)[C@@H]1C/C=C/Cc2cc3ccccc3c(c2OC)-c2c(OC)c(cc3ccccc23)CC(NC(C)=O)C(=O)N[C@H](CCCNC(=N)N)C(=O)N1.Cl` (mixture of isomers; 22) was tested, and the MIC [1] was 62 µg/mL.

Molecule `COC(=O)[C@@H]1CC=CCc2cc3ccccc3c(c2OC)-c2c(OC)c(cc3ccccc23)CC(NC(C)=O)C(=O)N[C@H](CCCCN)C(=O)N1.Cl` (mixture of isomers; 26) has an MIC of 8 µg/mL.

Molecule `C=CCc1cc2ccccc2c(-c2c(OC)c(CC(NC(C)=O)C(=O)N[C@@H](CCCNC(=N)N)C(=O)N[C@@H](CC=C)C(=O)OC)cc3ccccc23)c1OC` (some centres not stated) has an MIC [1] of 4 µg/mL (≈ 5.33 µM).

For `COC(=O)[C@@H]1C/C=C/Cc2cc3ccccc3c(c2OC)-c2c(OC)c(cc3ccccc23)CC(NC(C)=O)C(=O)N[C@H](CCCNC(=N)NS(=O)(=O)c2c(C)c(C)c3c(c2C)CCC(C)(C)O3)C(=O)N1` (mixture of isomers), the MIC [1] was 31 µg/mL.

`COC(=O)[C@@H]1C/C=C/Cc2cc3ccccc3c(c2OC)-c2c(OC)c(cc3ccccc23)CC(NC(C)=O)C(=O)N[C@H](CCCCNC(=O)OC(C)(C)C)C(=O)N1` (mixture of isomers) gave an MIC [1] greater than 250 µg/mL.

In the case of `COC(=O)[C@@H]1C/C=C/Cc2cc3ccccc3c(c2OC)-c2c(OC)c(cc3ccccc23)CC(NC(C)=O)C(=O)N[C@H](CCCNC(=N)N)C(=O)N1.Cl` (mixture of isomers; 24), the MIC is reported as 62 µg/mL.

`COC(=O)[C@@H]1CC=CCc2cc3ccccc3c(c2OC)-c2c(OC)c(cc3ccccc23)CC(NC(C)=O)C(=O)N[C@H](CCCCN)C(=O)N1.Cl` (mixture of isomers; 21) was tested, and the MIC was 62 µg/mL.

`C=CCc1cc2ccccc2c(-c2c(OC)c(CC(NC(C)=O)C(=O)N[C@H](CCCNC(=N)N)C(=O)N[C@@H](CC=C)C(=O)OC)cc3ccccc23)c1OC` (some centres not stated) showed an MIC [1] of 4 µg/mL (≈ 5.33 µM).

`COC(=O)[C@@H]1C/C=C/Cc2cc3ccccc3c(c2OC)-c2c(OC)c(cc3ccccc23)CC(NC(C)=O)C(=O)N[C@@H](CCCCNC(=O)OCC2c3ccccc3-c3ccccc32)C(=O)N1` (mixture of isomers) showed an MIC [1] greater than 250 µg/mL.
